Assay outcomes deposited in PubChem BioAssay by several laboratories.
Shown is part of a subset that was picked to be rich in hits.
UPR XBP1 act – activators of adaptive XBP1 UPR arm, primary screen, cell-based, CHO-XBP1 luciferase reporter, luminescence, uHTS | IRE1-XBP1 UPR activation; percent of tunicamycin response, DMSO as zero | activation, % at 20 µM | 330,000 tested, 0.33% active;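 active = versus positive control, 20 µM dose yields 30% or more activation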;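 also: 100% = tunicamycin at 10 µg/mL and 0% = DMSO only wells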
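assay system = CHO-XBP1 luciferase reporter cells | amount = 1000 cells/well | buffer or medium = F12 plus 10% FBS | compound dosing = single point, 20 µM final compound, 1% DMSO | incubation = 16-18 h cell attachment at 37 °C, then 6 h compound exposure | detection = Steady-Glo luminescence read | controls = tunicamycin 10 µg/mL and vehicle-only wells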
UCH37 DUB inh – inhibitors of human UCH37 deubiquitinase, primary screen, biochemical, Ub-AMC cleavage, fluorescence; AID 588478, 2011; purified proteasome/UCH37; inhibition, % (test concentration not listed); 330,000 tested, 0.33% active; Ubiquitin carboxyl-terminal hydrolase isozyme L5 (Homo sapiens), Q9Y5K5;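 active = mean inhibition over replicate wells above about 20%, limit read from the data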;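 also: 0% = compound-free wells with enzyme and 100% = wells lacking proteasome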
Target sequence (Q9Y5K5 whole entry, looked up): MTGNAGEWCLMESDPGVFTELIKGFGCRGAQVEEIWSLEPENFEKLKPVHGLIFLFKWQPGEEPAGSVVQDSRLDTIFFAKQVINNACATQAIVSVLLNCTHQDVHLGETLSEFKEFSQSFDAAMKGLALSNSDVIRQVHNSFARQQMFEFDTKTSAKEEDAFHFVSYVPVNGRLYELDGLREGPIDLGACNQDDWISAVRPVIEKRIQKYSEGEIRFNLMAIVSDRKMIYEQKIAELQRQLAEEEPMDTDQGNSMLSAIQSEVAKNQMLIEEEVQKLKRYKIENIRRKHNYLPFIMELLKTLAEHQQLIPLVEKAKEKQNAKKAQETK
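system = Proteasome-associated human UCH37 deubiquitinase | amount = 0.15 nM proteasome as dispensed | medium = pH 7.4 Tris-HCl (50 mM) with ovalbumin, ATP-MgCl2, DTT | incubation = 30 min preincubation with enzyme, 25 min cleavage at room temperature | detection = AMC fluorescence 355/460 nm | read-out basis = percent inhibition | controls = no-proteasome and no-compound wells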
CTSL1 counter – Fasciola hepatica cathepsin L1 inhibitors, primary screen, counter-screen for PFM18AAP inhibitor project, biochemical, QFRET, fluorogenic peptide substrate. recombinant F. hepatica cathepsin L1, Z-Leu-Arg-MCA fluorescence. inhibition, % at 5.96 µM. 300,000 tested, 0.49% active;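 active = inhibition above the mean of all tested compounds plus 3 SD, set per screening campaign, cut at about 17% in these data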;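 also: 0% = plate median of test compound wells and 100% = 1 µM Z-Phe-Ala-diazomethylketone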
UPR CHOP act – activators of apoptotic CHOP UPR arm, primary screen, cell-based, CHO-CHOP luciferase reporter, luminescence, uHTS | UPR activation; percent of tunicamycin response over DMSO baseline | activation, % at 10 µM | 330,000 tested, 0.34% active;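 active = at 10 µM dose, activation of 40% or more, normalized to positive control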;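 also: 100% = tunicamycin at 10 µg/mL and 0% = DMSO alone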
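Material: CHO-CHOP cells, stable luciferase reporter of PERK-eIF2a-CHOP signalling; quantity: 500 reporter cells seeded per well; buffer or medium: F12 medium containing 10% fetal bovine serum; compound: one dose, 10 µM in 0.5% DMSO; incubation: 6 h compound treatment, 37 °C; measured by: Steady-Glo luciferase luminescence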
CHOP inh – inhibitors of CHOP promoter induction, primary screen, cell-based, unfolded protein response, luciferase reporter | inhibition, % at 10 µM | CHO-K1 CHOP-promoter luciferase, tunicamycin-induced, 15-18 h | AID 2732, 2010 | 220,000 tested, 3.8% active;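 active = compounds that reduced the stress-induced luciferase reporter signal by more than about 70% of percent inhibition, limit read from the data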;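 also: 0% = tunicamycin plus vehicle and 100% = wells without tunicamycin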
UPR CHOP confirm – activators of apoptotic CHOP UPR arm, confirmation, cell-based, CHO-CHOP luciferase reporter, single concentration | shares compounds with UPR CHOP act | CHO-CHOP cells, CHOP-luciferase reporter luminescence; percent of tunicamycin response, DMSO as zero | activation, % at 10 µM | 1,000 tested, 64% active | AID 463112, 2010; in the data active = activation above about 33%;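 also: 0% = DMSO wells and 100% = tunicamycin 10 µg/mL wells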
Numbers without * were called inactive; x = no result given.

SMILES	UPR XBP1 act	UCH37 DUB inh	CTSL1 counter	UPR CHOP act	CHOP inh	UPR CHOP confirm
O=C(NN=Cc1cn(Cc2ccccc2)c2ccccc12)c1cc(O)cc(O)c1	x	-9	x	x	x	x
CCOC(=O)c1ccccc1NC(=O)c1cccnc1	-1	3	-2	0	31	x
Cc1cc(C)nc(N=C(NC(=O)C(C)(C)C)Nc2ccc(F)cc2)n1	x	3	x	x	x	x
Cc1ccc(C(=O)/C=C/c2ccc(-c3ccc(C)cc3)o2)cc1	18	1	28*	94*	62	-1
Cc1cc(C(=O)c2ccc(C(C)(C)C)cc2)c(NC(=O)CCl)s1	6	10	6	50*	31	94*
CCOC(=O)Cc1csc(NC(=O)c2cccs2)n1	-2	7	4	0	15	x
COc1ccc(C2OC34CCCCC3C(C#N)(C#N)C2(C#N)C(=N)O4)cc1 (stereo unspecified)	-7	-18	6	54*	7	35*
CCOc1cc(C2c3c(-c4ccccc4)n[nH]c3C(=O)N2c2ccc(C(=O)O)cc2)ccc1O (stereo unspecified)	-5	4	-1	45*	18	1
COc1ccc2[nH]cc(C(=O)CCl)c2c1	-7	1	74*	102*	6	39*
O=C(NC(=S)N1CCCCC1)C12CC3CC(CC(C3)C1)C2	0	0	-4	-1	47	x
COc1ccc(-c2ccc(-c3nc4c(c(=O)[nH]c(=O)n4Cc4ccccc4)n3C)o2)c([N+](=O)[O-])c1	17	4	0	59*	90*	41*
CC1(C)CC(=O)C2=C(C1)Oc1nc3ccccc3cc1C2C(C#N)C#N (stereo unspecified)	-5	6	6	63*	63	34*
CC(O)[C@H]1CC[C@H]2[C@@H]3CC[C@H]4C[C@@H](O)CC[C@]4(C)[C@H]3C(=NO)C[C@]12C (stereo partly specified)	x	0	x	x	x	x
O=C(CN1CCN(c2ccccc2F)CC1)c1ccc(O)c(O)c1	49*	7	x	108*	x	41*
CC1CCCN(C(=S)SCC(=O)c2cc(Br)cc(Br)c2O)C1 (stereo unspecified)	3	0	3	0	10	x
N=C1/C(=C/c2cccn2-c2ccc([N+](=O)[O-])cc2)C(=O)N=C2SC=CN12	8	4	3	54*	56	14
O=C(CSC(=S)N1CCCC1)c1cc(Br)cc(Br)c1O	9	3	1	71*	-52	45*
O=C(NC1CCCC(C(F)(F)F)C1)c1ccc([N+](=O)[O-])o1 (stereo unspecified)	9	6	x	64*	x	12
CN1C2CCC1/C(=C\c1ccc(F)cc1)C(=O)/C2=C/c1ccc(F)cc1	-1	1	1	11	29	x
CCOC(=O)C1=C(N)n2c(sc(=Cc3ccco3)c2=O)=C(C(=O)OC(C)C)C1c1ccco1 (stereo unspecified)	x	9	x	x	x	x
Oc1c(C(Nc2ccccn2)c2ccccn2)ccc2cccnc12 (stereo unspecified)	15	-2	-4	59*	66	71*
COc1ccc(C2Nc3ccc4ccccc4c3-c3c2c(=O)oc2ccccc32)cc1 (stereo unspecified)	134*	-324	2	49*	66	47*
CC1(c2ccc3noc(-c4cccc(F)c4)c3c2)OCCO1	-2	4	1	1	38	x
CCOc1cc(C=NNC(=O)CN2CCCCC2)ccc1OCc1cccc(Cl)c1	x	1	x	x	x	x
O=C(CCl)Nc1ccc(-c2ccccc2)cc1	2	6	1	43*	-49	47*
SMILES	UPR XBP1 act	UCH37 DUB inh	CTSL1 counter	UPR CHOP act	CHOP inh	UPR CHOP confirm
Cc1ccccc1S(=O)(=O)NC1OC(=O)C(Cl)=C1Cl (stereo unspecified)	2	x	3	47*	-23	40*
COc1cc(C(Nc2ccccn2)c2ccc3ccc(C)nc3c2O)cc(OC)c1O (stereo unspecified)	1	3	3	263*	x	251*
O=C(CCN1C(=O)/C(=C\C=C\c2ccccc2)SC1=S)Nc1ccc(C(=O)O)cc1	-1	7	7	5	x	x
C/C(=N\NC(=O)COc1ccccc1-c1ccccc1)c1ccccn1	1	x	2	105*	37	205*
CCOC(=O)N1CCC(N2Cc3cccc(C(=O)NCc4ccc(C)cc4)c3C2=O)CC1	-4	4	-2	-2	58	x
ON=Cc1cc(Br)cc(Br)c1OCc1ccccc1	x	3	x	x	x	x
C=CCn1c(SCC(=O)c2ccc(O)c(O)c2)nnc1-c1cccc(Cl)c1	11	4	x	64*	x	3
O=C(c1nn2c(C(F)(F)F)cc(-c3ccco3)nc2c1Br)N1CCCc2ccccc21	-2	5	0	0	46	x
Cc1ccc(S/C=C\C(=O)c2ccccc2)cc1	0	3	4	69*	55	56*
CCOC(=O)c1cnc(SCC(=O)NCc2cccs2)nc1N	0	3	11	1	2	x
COc1ccc(N2CCN(C(=O)COCc3cc(-c4ccc5c(c4)OCO5)on3)CC2)cc1	-2	1	-1	1	x	x
COC(=O)c1ccc(C=NN2CCN(Cc3ccc(C)cc3)CC2)cc1	x	3	x	x	x	x
COc1ccc(C=NOC/C(O)=C(\C#N)c2nc3ccccc3[nH]2)cc1	x	-2	x	x	x	x
COc1ccc(CCNC(=O)c2cc3c(=O)n4cccc(C)c4nc3n(Cc3ccco3)c2=N)cc1OC	1	x	4	245*	x	1
Oc1c(Cl)cc(CN2CCOCC2)c2cccnc12	20	2	x	134*	x	128*
CCc1c(C)sc(NC(=O)c2cccs2)c1C#N	5	-55	-1	50*	-11	1
C=CCN=c1scc(-c2ccco2)n1/N=C/c1ccc(O)c(O)c1O	3	x	0	161*	-81	64*
COC(=O)NN=Cc1ccccc1Cl	x	0	x	x	x	x
O=C1CC(Sc2nnc(-c3ccccc3)o2)C(=O)N1c1ccccc1 (stereo unspecified)	-6	-2	1	15	37	x
COc1ccc(CC(=O)N2CCN(c3ccccn3)CC2)cc1OC	-2	-4	1	-1	-1	x
Cc1ccc(SC(=O)c2c(C)noc2-c2cc(C)on2)cc1	-4	x	3	57*	18	18
O=C(CCC(=O)Nc1ccc(Cl)cc1Cl)N/N=C/c1ccc([N+](=O)[O-])o1	8	x	0	193*	-40	107*
CSc1nnc(NC(=O)c2nc(S(=O)(=O)Cc3ccccc3)ncc2Cl)s1	-8	x	-2	56*	x	61*
COc1cc(NC(=O)CNc2cccc(S(=O)(=O)N3CCOCC3)c2)cc(OC)c1	4	0	x	41*	x	-2
O=C(Cc1ccc(F)cc1)NC1CCSC1=O (stereo unspecified)	2	-1	-2	41*	10	-2
